Measured values reported in publication PMC7049346 (Haematologica, 2019).

Key:
[1] = molecular target: PDE4D7 (Homo sapiens, UniProt Q08499); assay: PDE enzyme inhibition, radiometric assay; assay type: biochemical
In short: (§1)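 Recombinant human PDE enzymes (33 in the panel) were incubated in vitro with increasing concentrations of the test compound. Enzyme activity was measured radiometrically and IC50 values derived.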

[2] = molecular target: PDE4D4 (Homo sapiens, UniProt Q08499); assay: PDE enzyme inhibition, radiometric assay; assay type: biochemical
In short: as §1

[3] = tested on: erythroid cells from CD34+ progenitors of SCD patients; assay: HbF induction in SCD patient-derived erythroblasts; assay type: cell-based, human; conditions: 10 μM IMR-687, five days, n=9, P<0.01
In short: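 CD34⁺ progenitors came from the blood or bone marrow of nine SCD donors. Cells grew seven days with 15% BIT 9500, 2 mM L-glutamine, IL-3 (10 ng/mL), IL-6 and SCF (100 ng/mL). CD36⁺ cells were then isolated and grown five days with SCF, IL-3 and EPO (2 UI/mL) plus DMSO, 30 μM hydroxyurea or 10 μM test compound. HbF⁺ cells (%) and HbF MFI were read by PE-anti-HbF FACS, gated LiveDead⁻/GPA⁺/Band3⁺.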

[4] = molecular target: PDE5A3 (Homo sapiens, UniProt O76074); assay: PDE enzyme inhibition, radiometric assay; assay type: biochemical
In short: as §1

[5] = molecular target: PDE2A3 (Homo sapiens, UniProt O00408); assay: PDE enzyme inhibition, radiometric assay; assay type: biochemical
In short: as §1

[6] = tested on: HbSS-Townes mice; assay: HbSS-Townes vaso-occlusive crisis model; assay type: in vivo
[7] = tested on: rats; assay: Long-term toxicology study in normal rats; assay type: in vivo; conditions: data not shown
[8] = molecular target: PDE4A1 (Homo sapiens, UniProt P27815); assay: PDE enzyme inhibition, radiometric assay; assay type: biochemical
In short: as §1

[9] = molecular target: PDE4D2 (Homo sapiens, UniProt Q08499); assay: PDE enzyme inhibition, radiometric assay; assay type: biochemical
In short: as §1

[10] = molecular target: PDE7A (Homo sapiens, UniProt Q13946); assay: PDE enzyme inhibition, radiometric assay; assay type: biochemical
In short: as §1

[11] = molecular target: PDE11A1 (Homo sapiens, UniProt Q9HCR9); assay: PDE enzyme inhibition, radiometric assay; assay type: biochemical
In short: as §1

[12] = tested on: rodents; assay: Fertility and fetal development in rodents; assay type: in vivo
[13] = tested on: K562 cells; assay: cGMP induction in K562 cells; assay type: cell-based, human; conditions: 6 h
In short: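 Actively growing K562 cells were treated for 6 h with increasing concentrations of the test compound or hydroxyurea. cGMP was measured by non-radioactive enzyme immunoassay using the acetylation protocol, and protein by BCA assay. Data are means±Standard Errors.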

[14] = molecular target: PDE7B (Homo sapiens, UniProt Q9NP56); assay: PDE enzyme inhibition, radiometric assay; assay type: biochemical
In short: as §1

[15] = molecular target: PDE3B (Homo sapiens, UniProt Q13370); assay: PDE enzyme inhibition, radiometric assay; assay type: biochemical
In short: as §1

[16] = tested on: mice; assay: Classical fear conditioning model of learning and memory; assay type: in vivo; conditions: similar dose of both PDE9i
[17] = molecular target: PDE4C2 (Homo sapiens, UniProt Q08493); assay: PDE enzyme inhibition, radiometric assay; assay type: biochemical
In short: as §1

[18] = molecular target: PDE10A2 (Homo sapiens, UniProt Q9Y233); assay: PDE enzyme inhibition, radiometric assay; assay type: biochemical
In short: as §1

[19] = molecular target: PDE5A1 (Homo sapiens, UniProt O76074); assay: PDE enzyme inhibition, radiometric assay; assay type: biochemical
In short: as §1

[20] = tested on: K562 cells; assay: HbF induction in K562 cells; assay type: cell-based, human; conditions: 72 h
[21] = molecular target: PDE4D3 (Homo sapiens, UniProt Q08499); assay: PDE enzyme inhibition, radiometric assay; assay type: biochemical
In short: as §1

[22] = molecular target: PDE9A2 (Homo sapiens, UniProt O76083); assay: PDE enzyme inhibition, radiometric assay; assay type: biochemical; conditions: IC50, recombinant human PDE9A2
In short: as §1

[23] = molecular target: PDE4B2 (Homo sapiens, UniProt Q07343); assay: PDE enzyme inhibition, radiometric assay; assay type: biochemical
In short: as §1

[24] = molecular target: PDE8A1 (Homo sapiens, UniProt O60658); assay: PDE enzyme inhibition, radiometric assay; assay type: biochemical
In short: as §1

[25] = molecular target: PDE1A3 (Homo sapiens, UniProt P54750); assay: PDE enzyme inhibition, radiometric assay; assay type: biochemical
In short: as §1

[26] = molecular target: PDE6AB (Homo sapiens, UniProt P16499+P35913); assay: PDE enzyme inhibition, radiometric assay; assay type: biochemical
In short: as §1

[27] = molecular target: PDE3A (Homo sapiens, UniProt Q14432); assay: PDE enzyme inhibition, radiometric assay; assay type: biochemical
In short: as §1

[28] = molecular target: PDE1C (Homo sapiens, UniProt Q14123); assay: PDE enzyme inhibition, radiometric assay; assay type: biochemical
In short: as §1

[29] = Genotoxicity
[30] = tested on: dogs; assay: Long-term toxicology study in dogs; assay type: in vivo
[31] = molecular target: PDE8B (Homo sapiens, UniProt O95263); assay: PDE enzyme inhibition, radiometric assay; assay type: biochemical
In short: as §1

[32] = molecular target: PDE4B3 (Homo sapiens, UniProt Q07343); assay: PDE enzyme inhibition, radiometric assay; assay type: biochemical
In short: as §1

[33] = molecular target: PDE4D5 (Homo sapiens, UniProt Q08499); assay: PDE enzyme inhibition, radiometric assay; assay type: biochemical
In short: as §1

[34] = Locomotor activity and behavioral responses in toxicology studies; assay type: in vivo; conditions: data not shown
[35] = tested on: UT-7 cells; assay: HbF induction in UT-7 cells; assay type: cell-based, human; conditions: GM-CSF dependent erythroid line UT-7; data not shown

PDE2A3, sequence (O00408 whole entry): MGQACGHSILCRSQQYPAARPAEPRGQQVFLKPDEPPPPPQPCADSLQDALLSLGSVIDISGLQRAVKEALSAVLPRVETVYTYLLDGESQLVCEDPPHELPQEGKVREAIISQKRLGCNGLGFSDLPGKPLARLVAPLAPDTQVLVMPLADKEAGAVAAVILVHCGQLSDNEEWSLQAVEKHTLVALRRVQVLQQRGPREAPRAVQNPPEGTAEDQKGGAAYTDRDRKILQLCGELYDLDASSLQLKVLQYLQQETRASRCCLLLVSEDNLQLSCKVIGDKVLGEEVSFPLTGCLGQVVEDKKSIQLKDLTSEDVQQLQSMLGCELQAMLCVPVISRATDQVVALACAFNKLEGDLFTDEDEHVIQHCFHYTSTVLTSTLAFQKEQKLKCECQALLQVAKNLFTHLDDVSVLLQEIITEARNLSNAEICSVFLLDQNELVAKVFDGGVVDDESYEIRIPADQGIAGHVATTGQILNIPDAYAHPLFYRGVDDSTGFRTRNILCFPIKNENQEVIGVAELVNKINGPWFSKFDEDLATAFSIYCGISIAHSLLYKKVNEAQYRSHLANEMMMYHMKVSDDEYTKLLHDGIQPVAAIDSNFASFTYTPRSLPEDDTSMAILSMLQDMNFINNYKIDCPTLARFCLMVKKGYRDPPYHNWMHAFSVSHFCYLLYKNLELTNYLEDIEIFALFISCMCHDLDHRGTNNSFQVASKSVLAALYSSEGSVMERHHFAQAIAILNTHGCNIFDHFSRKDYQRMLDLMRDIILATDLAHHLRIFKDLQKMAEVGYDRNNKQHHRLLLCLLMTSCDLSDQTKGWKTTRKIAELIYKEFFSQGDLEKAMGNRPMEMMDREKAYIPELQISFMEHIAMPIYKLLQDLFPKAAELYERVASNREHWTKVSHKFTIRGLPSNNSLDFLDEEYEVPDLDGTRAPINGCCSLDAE
PDE4D7, sequence (Q08499 1-748 isoform Q08499-11): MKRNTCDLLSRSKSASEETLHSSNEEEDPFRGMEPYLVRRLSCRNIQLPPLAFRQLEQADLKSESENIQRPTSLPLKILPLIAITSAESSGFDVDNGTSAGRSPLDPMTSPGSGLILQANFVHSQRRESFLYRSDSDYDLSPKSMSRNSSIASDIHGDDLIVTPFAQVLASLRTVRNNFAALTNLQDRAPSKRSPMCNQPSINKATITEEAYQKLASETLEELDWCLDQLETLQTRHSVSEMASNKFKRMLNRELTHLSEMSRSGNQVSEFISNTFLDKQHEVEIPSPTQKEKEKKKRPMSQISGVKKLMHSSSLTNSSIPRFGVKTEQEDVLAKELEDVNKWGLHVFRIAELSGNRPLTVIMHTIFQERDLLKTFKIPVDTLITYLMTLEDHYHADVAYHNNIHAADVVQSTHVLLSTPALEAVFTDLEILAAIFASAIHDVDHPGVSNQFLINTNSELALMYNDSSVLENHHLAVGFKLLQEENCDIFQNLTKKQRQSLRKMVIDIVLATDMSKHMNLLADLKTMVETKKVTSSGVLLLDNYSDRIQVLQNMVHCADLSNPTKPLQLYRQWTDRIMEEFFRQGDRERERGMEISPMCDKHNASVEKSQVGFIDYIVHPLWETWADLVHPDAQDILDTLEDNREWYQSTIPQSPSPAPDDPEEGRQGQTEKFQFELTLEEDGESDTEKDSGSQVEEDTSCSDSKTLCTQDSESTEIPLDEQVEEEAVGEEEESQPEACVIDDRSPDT
PDE11A1, sequence (Q9HCR9 445-933): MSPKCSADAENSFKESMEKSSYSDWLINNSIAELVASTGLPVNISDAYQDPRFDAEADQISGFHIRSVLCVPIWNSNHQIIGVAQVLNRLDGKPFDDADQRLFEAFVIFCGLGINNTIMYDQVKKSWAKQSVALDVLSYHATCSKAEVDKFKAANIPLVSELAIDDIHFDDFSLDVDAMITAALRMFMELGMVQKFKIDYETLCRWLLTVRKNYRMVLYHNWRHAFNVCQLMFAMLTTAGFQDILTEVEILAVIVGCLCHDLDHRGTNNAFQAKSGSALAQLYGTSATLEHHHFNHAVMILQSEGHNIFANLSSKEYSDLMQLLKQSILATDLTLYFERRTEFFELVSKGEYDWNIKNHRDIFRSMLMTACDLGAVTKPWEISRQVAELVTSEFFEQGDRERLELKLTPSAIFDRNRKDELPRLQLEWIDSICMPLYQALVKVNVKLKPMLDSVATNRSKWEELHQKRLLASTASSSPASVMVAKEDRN
PDE7A, sequence (Q13946 whole entry): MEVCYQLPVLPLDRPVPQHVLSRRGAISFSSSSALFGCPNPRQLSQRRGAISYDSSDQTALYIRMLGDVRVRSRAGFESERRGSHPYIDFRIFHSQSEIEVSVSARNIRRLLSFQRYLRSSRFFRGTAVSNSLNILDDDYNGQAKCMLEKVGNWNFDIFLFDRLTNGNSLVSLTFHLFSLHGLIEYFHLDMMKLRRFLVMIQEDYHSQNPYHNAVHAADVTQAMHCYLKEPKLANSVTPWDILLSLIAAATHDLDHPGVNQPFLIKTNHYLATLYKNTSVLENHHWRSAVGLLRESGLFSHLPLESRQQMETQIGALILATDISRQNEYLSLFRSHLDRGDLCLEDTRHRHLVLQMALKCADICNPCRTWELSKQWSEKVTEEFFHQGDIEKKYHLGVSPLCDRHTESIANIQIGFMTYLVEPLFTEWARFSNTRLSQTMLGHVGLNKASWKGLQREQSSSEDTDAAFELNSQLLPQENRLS
PDE4D3, sequence (Q08499 1-673 isoform Q08499-2): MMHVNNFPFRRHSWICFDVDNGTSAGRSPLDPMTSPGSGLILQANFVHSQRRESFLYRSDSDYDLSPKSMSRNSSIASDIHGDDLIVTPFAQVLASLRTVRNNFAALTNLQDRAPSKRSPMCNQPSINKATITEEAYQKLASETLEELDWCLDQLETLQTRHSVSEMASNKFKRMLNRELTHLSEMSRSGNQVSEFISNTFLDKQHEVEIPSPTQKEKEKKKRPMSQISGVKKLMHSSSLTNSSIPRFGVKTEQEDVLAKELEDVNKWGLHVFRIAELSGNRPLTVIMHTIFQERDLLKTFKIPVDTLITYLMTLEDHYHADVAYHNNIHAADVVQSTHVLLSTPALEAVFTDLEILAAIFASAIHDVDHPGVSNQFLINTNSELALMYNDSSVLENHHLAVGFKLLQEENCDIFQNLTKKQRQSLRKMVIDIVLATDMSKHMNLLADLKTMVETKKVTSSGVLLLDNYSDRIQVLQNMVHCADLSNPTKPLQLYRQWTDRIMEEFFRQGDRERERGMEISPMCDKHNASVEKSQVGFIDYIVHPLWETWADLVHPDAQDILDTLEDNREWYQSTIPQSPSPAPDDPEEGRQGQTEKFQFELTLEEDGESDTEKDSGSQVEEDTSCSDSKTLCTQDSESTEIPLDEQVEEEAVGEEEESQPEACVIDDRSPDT
PDE4D4, sequence (Q08499 whole entry): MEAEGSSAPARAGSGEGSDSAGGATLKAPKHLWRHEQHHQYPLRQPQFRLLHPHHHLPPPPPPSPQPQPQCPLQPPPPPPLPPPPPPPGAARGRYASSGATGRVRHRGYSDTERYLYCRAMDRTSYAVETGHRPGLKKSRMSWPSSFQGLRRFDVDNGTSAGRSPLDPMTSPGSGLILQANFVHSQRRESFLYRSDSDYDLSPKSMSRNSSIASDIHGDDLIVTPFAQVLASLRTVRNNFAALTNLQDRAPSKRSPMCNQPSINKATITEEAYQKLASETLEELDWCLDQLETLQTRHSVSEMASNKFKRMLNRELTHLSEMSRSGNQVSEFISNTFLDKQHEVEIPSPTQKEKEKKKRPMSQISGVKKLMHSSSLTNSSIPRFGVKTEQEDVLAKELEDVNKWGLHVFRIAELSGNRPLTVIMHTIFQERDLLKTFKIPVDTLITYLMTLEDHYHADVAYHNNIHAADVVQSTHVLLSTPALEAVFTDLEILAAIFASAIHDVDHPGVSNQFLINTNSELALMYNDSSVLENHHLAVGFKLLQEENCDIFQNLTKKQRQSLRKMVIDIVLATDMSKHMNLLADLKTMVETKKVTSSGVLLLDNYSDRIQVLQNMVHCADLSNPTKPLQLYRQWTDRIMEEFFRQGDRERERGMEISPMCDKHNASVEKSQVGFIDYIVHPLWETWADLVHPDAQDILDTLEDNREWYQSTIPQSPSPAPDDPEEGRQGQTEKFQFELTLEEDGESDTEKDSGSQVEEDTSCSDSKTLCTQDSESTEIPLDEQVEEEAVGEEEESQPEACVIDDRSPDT
PDE8B, sequence (O95263 whole entry): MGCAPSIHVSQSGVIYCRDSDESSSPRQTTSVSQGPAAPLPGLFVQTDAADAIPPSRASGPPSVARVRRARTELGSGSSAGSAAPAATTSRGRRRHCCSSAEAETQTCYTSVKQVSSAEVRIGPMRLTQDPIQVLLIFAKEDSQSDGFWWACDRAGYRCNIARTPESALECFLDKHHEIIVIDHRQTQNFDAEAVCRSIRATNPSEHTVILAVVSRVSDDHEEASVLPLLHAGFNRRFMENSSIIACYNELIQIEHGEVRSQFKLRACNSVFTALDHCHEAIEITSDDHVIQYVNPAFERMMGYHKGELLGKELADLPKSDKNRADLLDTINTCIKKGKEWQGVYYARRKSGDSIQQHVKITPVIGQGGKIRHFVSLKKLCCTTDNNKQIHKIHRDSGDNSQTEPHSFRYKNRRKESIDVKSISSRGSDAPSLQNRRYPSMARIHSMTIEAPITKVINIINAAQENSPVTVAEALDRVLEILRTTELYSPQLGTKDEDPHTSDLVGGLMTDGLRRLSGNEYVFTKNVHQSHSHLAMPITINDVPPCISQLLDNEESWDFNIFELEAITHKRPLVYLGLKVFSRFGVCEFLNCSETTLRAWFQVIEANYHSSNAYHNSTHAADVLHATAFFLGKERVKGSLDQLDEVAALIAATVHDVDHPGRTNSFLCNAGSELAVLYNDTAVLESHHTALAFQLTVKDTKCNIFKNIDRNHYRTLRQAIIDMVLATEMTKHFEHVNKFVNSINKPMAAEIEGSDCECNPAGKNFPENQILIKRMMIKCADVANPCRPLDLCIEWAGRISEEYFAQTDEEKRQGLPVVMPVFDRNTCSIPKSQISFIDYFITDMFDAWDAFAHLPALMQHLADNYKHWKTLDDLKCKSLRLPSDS

SMILES: C[C@@H]1CN(Cc2ncccn2)C[C@H]1c1cn2c(C3CCOCC3)ncc2c(=O)[nH]1 [IMR-687]
- IC50 [1]: > 100 µM
- IC50 [2]: > 100 µM
- percentage of F-cells (HbF positive) ([3]; DMSO control 13.3%): 21.9%
- intensity of HbF staining (MFI) ([3]; control 6073±1217): 7813±1374
- IC50 [4]: > 100 µM
- IC50 [5]: > 100 µM
- microvascular stasis ([6]; 10 mg/kg/day for ten days, 1 h in normoxia, vehicle 33%, P<0.05): 20%
- microvascular stasis ([6]; 10 mg/kg/day for ten days, 4 h in normoxia, vehicle 16%, ns): 14%
- microvascular stasis ([6]; 30 mg/kg/day for ten days, 4 h in normoxia, vehicle 16%, P<0.01): 7%
- peripheral WBC counts ([7]; normal rats, up to 6 months, super-physiological doses): did not result in any reduction in peripheral WBC counts
- myelotoxicity, histological examination of bone marrow smears ([7]; rats): did not demonstrate any myelotoxicity
- IC50 [8]: > 100 µM
- IC50 [9]: > 100 µM
- IC50 [10]: > 100 µM
- IC50 [11]: > 100 µM
- impact on fertility or fetal development [12]: did not impact fertility or fetal development
- cGMP induction [13]: induced cGMP in a dosedependent manner
- IC50 [14]: > 100 µM
- IC50 [15]: > 100 µM
- conditioned fear responses [16]: no effect
- IC50 [17]: > 100 µM
- IC50 [18]: > 100 µM
- IC50 [19]: > 100 µM
- HbF induction (ELISA) [20]: dose-dependently induced more HbF than either BAY73-6691 or BAY 41-2271
- HbF induction relative to a dose of HU that demonstrated cytotoxicity ([20]; 10 μM IMR-687): 4.6 times
- IC50 [21]: > 100 µM
- IC50 [22]: 0.01 µM
- IC50 [23]: > 100 µM
- IC50 [24]: > 100 µM
- IC50 [25]: 88.4 µM
- IC50 [26]: > 100 µM
- IC50 [27]: > 100 µM
- IC50 [28]: 12.2 µM
- genotoxicity [29]: not genotoxic
- myelotoxicity, histological examination of bone marrow smears ([30]; data not shown): did not demonstrate any myelotoxicity
- peripheral WBC counts ([30]; up to 9 months, oral daily 10, 25, or 50 mg/kg): did not result in any reduction in peripheral WBC counts
- IC50 [31]: > 100 µM
- IC50 [32]: > 100 µM
- IC50 [33]: > 100 µM
- effect on locomotor activity or behavioral responses [34]: no effect
- HbF induction [35]: Induction of HbF by IMR-687 was observed
